ChEMBL document CHEMBL1132479, “Synthesis, physicochemical characterization, and biological evaluation of 2-(1'-hydroxyalkyl)-3-hydroxypyridin-4-ones: novel iron chelators with enhanced pFe(3+) values” (J Med Chem, 1999)

Columns and labels:
[1] = Partition coefficient (logD7.4); format: physicochemical; settings: octanol/water, pH 7.4
In short: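 Partitioning between 1-octanol and 50 mM MOPS buffer pH 7.4 (mutually saturated) in an automated continuous-flow filter-probe system. Compound was dissolved in buffer to an absorbance of 0.5–1.5 at ~280 nm. The aqueous phase was separated by a hydrophilic cellulose filter and monitored spectrophotometrically. D7.4 was calculated after each octanol addition.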

[2] = tested on: Rattus norvegicus; assay: (§1) Compound was tested in vivo for Iron mobilization efficacy against hepatocytes in normal fasted rats (loaded with [59Fe]-Ferritin).; format: functional, Hepatocyte
In short: (§2)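 Fasted normal rats (190–230 g) received [59Fe]ferritin by tail vein to label hepatocyte iron. One hour later chelator was given orally at 450 µmol/kg; controls received an equal volume of water. Rats were kept in metabolic cages, with food allowed 1 h after dosing and water unrestricted. At 24 h, liver and GI tract plus feces were gamma-counted. Mean ± SD, n=5.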

[3] = pFe3+ (negative logarithm of the concentration of the free Iron(III) in solution) of the compound.; format: ADME
In short: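 pFe3+ is the negative log of free Fe(III), calculated from the ligand pKa values and Fe(III) stability constants at total ligand 10^-5 M, total iron 10^-6 M, pH 7.4.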

[4] = tested on: Rattus norvegicus; assay: as §1; format: functional, Hepatocyte; parameters: concentration or dose not given beside the values; in short: as §2
[5] = Partition coefficient (logP); format: physicochemical; settings: octanol/water
[6] = Ligand pka2 value was investigated by potentiometric titration; format: physicochemical; settings: read-out: pKa2
In short: (§3)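 Simultaneous potentiometric and UV/vis titration in 0.1 M KCl (25 mL), acidified with 0.2 M HCl and titrated with 0.2 M KOH in 0.01-mL increments. Run at 25 ± 0.5 °C under argon. Electrode zero was set by a blank titration using Gran's plot. pKa values came from non-linear least-squares regression, accurate to ±0.02 pH unit.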

[7] = Affinity constant log K1 value for Fe(III) complex; format: ADME
In short: (§4)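 Spectrophotometric titration of Fe(III) with ligand at a ligand:iron ratio of about 10:1, with 0.2 M KOH added by programmed autoburette. Full spectra were recorded across pH, e.g. 1.59–10.05 with [Fe(III)] = 1.8×10^-4 M. Cumulative stability constants were optimized by non-linear least-squares regression using the predetermined pKa values, electrode slope and electrode zero.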

[8] = Affinity constant log K3 value for Fe(III) complex; format: ADME; in short: as §4
[9] = Affinity constant log beta-3 value for Fe(III) complex; format: ADME; in short: as §4
[10] = Ligand pka1 value was investigated by potentiometric titration; format: physicochemical; settings: read-out: pKa1; in short: as §3
[11] = Affinity constant log K2 value for Fe(III) complex; format: ADME; in short: as §4
[12] = tested on: Rattus norvegicus; assay: Compound was tested in vivo for Iron mobilization against hepatocytes in normal fasted rats (loaded with [59Fe]-Ferritin).; format: functional, Hepatocyte; in short: as §2
[13] = tested on: Rattus norvegicus; assay: Compound was tested in vivo for Iron mobilization efficacy against hepatocytes in normal fasted rats(loaded with [59Fe]-Ferritin).; format: functional, Hepatocyte
In short: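 Normal fasted rats (190–230 g); hepatocyte iron labelled with [59Fe]ferritin given by tail vein. One hour later, chelator 450 µmol/kg was given orally; controls received an equivalent volume of water. Rats were housed in individual metabolic cages with urine and feces collected. Killed 24 h after ferritin; liver and GI tract with contents and feces were gamma counted. Means ± SD, n=5.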

[14] = tested on: Rattus norvegicus; assay: Compound was tested in vivo for Iron mobilization against hepatocytes in normal fasted rats ( loaded with [59Fe]-Ferritin).; format: functional, Hepatocyte; in short: as §2
[15] = Ligand pka1 value was investigated by spectrophotometric titration; format: physicochemical; settings: read-out: pKa1; in short: as §3
[16] = Ligand pka2 value was investigated by spectrophotometric titration; format: physicochemical; settings: read-out: pKa2; in short: as §3

| logD [1] | pFe3 [3] | logP [5] | pKa [6] | Log K1 [7] | Log K3 [8] | Log beta3 [9] | pKa [10] | Log K2 [11] | pKa [15] | pKa [16] | SMILES | Iron mobilization [2] [%] | Efficacy [4] [%] | Iron mobilization [12] [%] | Efficacy [13] [%] | Iron mobilization [14] [%] |
| --- | --- | --- | --- | --- | --- | --- | --- | --- | --- | --- | --- | --- | --- | --- | --- | --- |
| 0.749 |  | 0.749 |  |  |  |  |  |  |  |  | O=C(OCCCn1ccc(=O)c(O)c1CO)c1ccccc1 |  | 52.1 | 56 |  |  |
| 1.25 |  | 1.25 |  |  |  |  |  |  |  |  | Cc1c(O)c(=O)ccn1CCCOC(=O)c1ccccc1 |  | 32.5 |  |  |  |
| 1.16 |  | 1.16 |  |  |  |  |  |  |  |  | CCc1c(O)c(=O)ccn1CCOC(=O)C(C)(C)C |  | 19.1 |  |  |  |
| -0.854 | 21 | -0.854 | 9.27 | 14.66 | 9.43 | 35.3 | 2.8 | 11.16 |  |  | CCn1ccc(=O)c(O)c1CO |  | 29.4 |  |  | 33.3 |
| -1.25 | 20.7 | -1.25 | 9.29 | 15.67 | 9.57 | 35.3 | 3.02 | 10.01 |  |  | O=c1ccn(CCCO)c(CO)c1O |  | 7.8 | 11.7 |  |  |
|  | 19.7 |  | 9.93 | 15.2 | 9.84 | 36.8 | 3.81 | 11.76 |  |  | CCc1c(O)c(=O)ccn1CC |  | 55.8 |  |  |  |
| -1.12 | 21.5 | -1.12 | 8.72 | 14.93 | 8.87 | 34.7 | 2.98 | 10.87 |  |  | CC(O)c1c(O)c(=O)ccn1CCCO (stereo not drawn) |  | 10.6 | 14.5 |  |  |
| -1.32 | 20.9 | -1.32 | 9.11 | 14.47 | 9.58 | 35.3 | 2.92 | 11.27 |  | 9.11 | Cn1ccc(=O)c(O)c1CO |  | 4.6 | 8.44 |  |  |

More lines, now with the values behind:

| SMILES | logD [1] | pFe3 [3] | logP [5] | pKa [6] | Log K1 [7] | Log K3 [8] | Log beta3 [9] | pKa [10] | Log K2 [11] | pKa [15] | pKa [16] | Iron mobilization [2] [%] | Efficacy [4] [%] | Iron mobilization [12] [%] | Efficacy [13] [%] | Iron mobilization [14] [%] |
| --- | --- | --- | --- | --- | --- | --- | --- | --- | --- | --- | --- | --- | --- | --- | --- | --- |
| CCn1ccc(=O)c(O)c1C(C)O (stereo not drawn) | -0.575 | 21.4 | -0.575 | 8.77 | 15.21 | 8.9 | 35.1 | 3.03 | 10.97 |  |  | 54.5 | 50.6 |  |  |  |
| CCn1c(C)cc(=O)c(O)c1CO | -0.652 | 20.4 | -0.652 | 9.45 | 14.37 | 9.64 | 35.6 | 3.29 | 11.6 |  |  |  | 9 | 12.9 |  |  |
| Cc1c(O)c(=O)ccn1C [DEFERIPRONE] |  | 19.4 |  | 9.77 | 14.56 | 9.69 | 36.4 |  | 12.19 |  |  |  |  |  | 9.5 |  |
| Cc1cc(=O)c(O)c(C(C)O)n1C (stereo not drawn) | -0.606 | 21.5 | -0.606 | 8.99 | 15.38 | 9.05 | 35.5 | 3.54 | 11.09 |  |  |  | 44.5 | 48.4 |  |  |
| CCc1c(O)c(=O)ccn1CCO |  |  |  |  |  |  |  |  |  |  |  |  | 12.9 |  |  |  |
| CCC(O)c1c(O)c(=O)cc(C)n1C (stereo not drawn) | -0.134 | 21 | -0.134 | 9 | 14.5 | 9.05 | 35 | 3.76 | 11.48 | 3.78 |  |  | 56.5 | 60.4 |  |  |
| Cc1cc(=O)c(O)c(CO)n1C | -1.01 | 20.4 | -1.01 | 9.44 | 14.39 | 9.55 | 35.5 | 3.32 | 11.57 |  |  |  | 0.6 | 4.5 |  |  |
| Cc1c(O)c(=O)ccn1CCCO |  |  |  |  |  |  |  |  |  |  |  |  | 26 |  |  |  |
